Source: ChEMBL document CHEMBL5058577, “EUbOPEN Chemogenomics Library 2 (Multiplex)” (2022)

Test system: Fibroblast
Assay: Multiplex assay against human fibroblast
Format: toxicity, cell-based
In short: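 Compound was added to live cells that had been stained at seeding with Hoechst33342, BioTracker Green Microtubule Cytoskeleton Dye, MitoTracker Red and Annexin V Alexa Fluor 680, and imaging followed on a CQ1 microscope at 37°C and 5% CO2. CellPathfinder machine-learning gating divided cells into Hoechst high-intensity objects or normal cells, normal cells into healthy, pyknosed or fragmented nuclei, and pyknosed cells into mitotic or apoptotic. Tubulin, mitochondrial-mass and membrane-permeability phenotypes are per cents of healthy-nucleus cells.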

[1] = 12 h, 1 µM, compound concentration 1 uM, replicate 1
[2] = 12 h, 1 µM, compound concentration 1 uM, replicate 2
[3] = 12 h, 10 µM, compound concentration 10 uM, replicate 1
[4] = 12 h, 10 µM, compound concentration 10 uM, replicate 2
[5] = 24 h, 1 µM, compound concentration 1 uM, replicate 1
[6] = 24 h, 1 µM, compound concentration 1 uM, replicate 2
[7] = 24 h, 10 µM, compound concentration 10 uM, replicate 1
[8] = 24 h, 10 µM, compound concentration 10 uM, replicate 2
[9] = 48 h, 1 µM, compound concentration 1 uM, replicate 1
[10] = 48 h, 1 µM, compound concentration 1 uM, replicate 2
[11] = 48 h, 10 µM, compound concentration 10 uM, replicate 1
[12] = 48 h, 10 µM, compound concentration 10 uM, replicate 2

## Oc1c(CN2CCN(c3ccccn3)CC2)cc(Cl)c2cccnc12
[1]
  Population Apoptotic (%): 73%
  Population Fragmented Nuclei (%): 17%
  Population Healthy Nuclei (%): 68%
  Population Hoechst High Intensity Objects (%): 4%
  Population Membrane Permeable-Phenotype (%): 1%
  Population Mitochondria Different-Phenotype (%): 0%
  Population Mitotic Cells (%): 26%
  Population Normal (%): 95%
  Population Pyknosed Nuclei (%): 14%
  Population Tubulin-Different-Phenotype (%): 27%
  Total Cell Count: 168
[2]
  Population Apoptotic (%): 57%
  Population Fragmented Nuclei (%): 27%
  Population Healthy Nuclei (%): 54%
  Population Hoechst High Intensity Objects (%): 5%
  Population Membrane Permeable-Phenotype (%): 8%
  Population Mitochondria Different-Phenotype (%): 6%
  Population Mitotic Cells (%): 42%
  Population Normal (%): 94%
  Population Pyknosed Nuclei (%): 18%
  Population Tubulin-Different-Phenotype (%): 43%
  Total Cell Count: 152
[3]
  Population Apoptotic (%): 41%
  Population Fragmented Nuclei (%): 17%
  Population Healthy Nuclei (%): 54%
  Population Hoechst High Intensity Objects (%): 5%
  Population Membrane Permeable-Phenotype (%): 0%
  Population Mitochondria Different-Phenotype (%): 25%
  Population Mitotic Cells (%): 58%
  Population Normal (%): 94%
  Population Pyknosed Nuclei (%): 27%
  Population Tubulin-Different-Phenotype (%): 67%
  Total Cell Count: 130
[4]
  Population Apoptotic (%): 33%
  Population Fragmented Nuclei (%): 25%
  Population Healthy Nuclei (%): 58%
  Population Hoechst High Intensity Objects (%): 2%
  Population Membrane Permeable-Phenotype (%): 2%
  Population Mitochondria Different-Phenotype (%): 9%
  Population Mitotic Cells (%): 66%
  Population Normal (%): 97%
  Population Pyknosed Nuclei (%): 16%
  Population Tubulin-Different-Phenotype (%): 62%
  Total Cell Count: 131
[5]
  Population Apoptotic (%): 50%
  Population Fragmented Nuclei (%): 19%
  Population Healthy Nuclei (%): 67%
  Population Hoechst High Intensity Objects (%): 3%
  Population Membrane Permeable-Phenotype (%): 0%
  Population Mitochondria Different-Phenotype (%): 3%
  Population Mitotic Cells (%): 50%
  Population Normal (%): 96%
  Population Pyknosed Nuclei (%): 13%
  Population Tubulin-Different-Phenotype (%): 30%
  Total Cell Count: 174
[6]
  Population Apoptotic (%): 45%
  Population Fragmented Nuclei (%): 29%
  Population Healthy Nuclei (%): 56%
  Population Hoechst High Intensity Objects (%): 5%
  Population Membrane Permeable-Phenotype (%): 8%
  Population Mitochondria Different-Phenotype (%): 7%
  Population Mitotic Cells (%): 55%
  Population Normal (%): 94%
  Population Tubulin-Different-Phenotype (%): 47%
  Total Cell Count: 153
[7]
  Population Apoptotic (%): 89%
  Population Fragmented Nuclei (%): 26%
  Population Healthy Nuclei (%): 46%
  Population Hoechst High Intensity Objects (%): 0%
  Population Membrane Permeable-Phenotype (%): 1%
  Population Mitochondria Different-Phenotype (%): 15%
  Population Mitotic Cells (%): 10%
  Population Normal (%): 100%
  Population Pyknosed Nuclei (%): 27%
  Population Tubulin-Different-Phenotype (%): 57%
  Total Cell Count: 139
[8]
  Population Apoptotic (%): 56%
  Population Fragmented Nuclei (%): 35%
  Population Healthy Nuclei (%): 41%
  Population Hoechst High Intensity Objects (%): 2%
  Population Mitochondria Different-Phenotype (%): 11%
  Population Mitotic Cells (%): 43%
  Population Normal (%): 97%
  Population Pyknosed Nuclei (%): 22%
  Population Tubulin-Different-Phenotype (%): 68%
  Total Cell Count: 134
[9]
  Population Apoptotic (%): 54%
  Population Fragmented Nuclei (%): 17%
  Population Healthy Nuclei (%): 67%
  Population Hoechst High Intensity Objects (%): 5%
  Population Membrane Permeable-Phenotype (%): 1%
  Population Mitochondria Different-Phenotype (%): 1%
  Population Mitotic Cells (%): 45%
  Population Normal (%): 94%
  Population Pyknosed Nuclei (%): 14%
  Population Tubulin-Different-Phenotype (%): 35%
  Total Cell Count: 158
[10]
  Population Apoptotic (%): 70%
  Population Fragmented Nuclei (%): 25%
  Population Healthy Nuclei (%): 66%
  Population Hoechst High Intensity Objects (%): 0%
  Population Membrane Permeable-Phenotype (%): 4%
  Population Mitochondria Different-Phenotype (%): 4%
  Population Mitotic Cells (%): 30%
  Population Normal (%): 99%
  Population Pyknosed Nuclei (%): 7%
  Population Tubulin-Different-Phenotype (%): 37%
  Total Cell Count: 137
[11]
  Population Apoptotic (%): 85%
  Population Fragmented Nuclei (%): 31%
  Population Healthy Nuclei (%): 32%
  Population Hoechst High Intensity Objects (%): 2%
  Population Membrane Permeable-Phenotype (%): 0%
  Population Mitochondria Different-Phenotype (%): 9%
  Population Mitotic Cells (%): 14%
  Population Normal (%): 97%
  Population Pyknosed Nuclei (%): 35%
  Population Tubulin-Different-Phenotype (%): 38%
  Total Cell Count: 137
[12]
  Population Apoptotic (%): 78%
  Population Fragmented Nuclei (%): 34%
  Population Healthy Nuclei (%): 41%
  Population Membrane Permeable-Phenotype (%): 1%
  Population Mitochondria Different-Phenotype (%): 7%
  Population Mitotic Cells (%): 21%
  Population Pyknosed Nuclei (%): 24%
  Population Tubulin-Different-Phenotype (%): 65%
